ChEMBL document CHEMBL1773020, “Discovery of fused bicyclic agonists of the orphan G-protein coupled receptor GPR119 with in vivo activity in rodent models of glucose control” (Bioorg Med Chem Lett, 2011)
Activity calls are given as the source filed them. The calls are words filed in the database; no cut-off is given here.

Assays:
[1] = target: T1, Glucose-dependent insulinotropic receptor (Rattus norvegicus, UniProt Q7TQN8); experiment: Agonist activity at rat GPR119 by melanophore assay; type: functional
T1 sequence (Q7TQN8 whole entry): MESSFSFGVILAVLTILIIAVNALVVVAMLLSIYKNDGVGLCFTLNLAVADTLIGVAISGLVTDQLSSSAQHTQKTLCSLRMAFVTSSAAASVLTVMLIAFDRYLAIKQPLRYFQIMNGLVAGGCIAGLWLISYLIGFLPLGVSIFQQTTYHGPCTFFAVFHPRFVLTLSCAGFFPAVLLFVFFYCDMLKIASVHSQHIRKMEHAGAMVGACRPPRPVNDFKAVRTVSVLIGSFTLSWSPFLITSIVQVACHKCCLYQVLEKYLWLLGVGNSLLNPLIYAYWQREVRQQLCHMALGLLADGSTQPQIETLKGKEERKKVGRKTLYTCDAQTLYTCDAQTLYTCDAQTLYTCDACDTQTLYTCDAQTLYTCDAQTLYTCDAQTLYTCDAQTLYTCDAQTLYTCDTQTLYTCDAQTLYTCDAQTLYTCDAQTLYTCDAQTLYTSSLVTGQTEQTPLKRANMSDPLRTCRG
Outline: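 Agonist EC50 measured in melanophores transfected with the human or rat GPR119 receptor sequence. Values are means of multiple determinations (n).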

[2] = Aqueous solubility of the compound; type: physicochemical; details: buffer
Rattus norvegicus [3] = experiment: Antidiabetic activity in po dosed Sprague-Dawley rat assessed as oral glucose tolerance; type: functional; details: read-out: MED
Outline: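 SD rats were fasted 3–16 h, and compound was given po at −30 min after a tail-nick glucose reading. At time 0, glucose 3 g/kg po (6 ml/kg) was given. Glucometer readings were taken at 0, 30, 60 and 120 min. Each rat was used twice, one week apart.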

Mus musculus = experiment: Antidiabetic activity in po dosed C57/BL6 mouse assessed as oral glucose tolerance; type: functional; details: read-out: MED
Outline: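 C57/BL6 mice were handled twice and fasted 3–16 h. Compound was given 0–30 min before the first sample. At time 0 a glucose bolus ([…] as printed, po) was given. Tail-nick glucose was read by glucometer at 0, 20, 40, 60 and 120 min.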

[4] = Plasma protein binding in female cynomolgus monkey; type: ADME, cell-free, Macaca fascicularis; details: read-out: PPB
[5] = Plasma protein binding in male cynomolgus monkey; type: ADME, cell-free, Macaca fascicularis; details: read-out: PPB
[6] = Plasma protein binding in human; type: ADME, cell-free; details: read-out: PPB
[7] = Plasma protein binding in female rat; type: ADME, cell-free; details: read-out: PPB (converted)
[8] = Plasma protein binding in male rat; type: ADME, cell-free; details: read-out: PPB (converted)
Cytochrome P450 2C9 = Cytochrome P450 2C9 (Homo sapiens, UniProt P11712); experiment: Inhibition of CYP2C9; type: ADME
Chain of Cytochrome P450 2C9 (P11712 whole entry): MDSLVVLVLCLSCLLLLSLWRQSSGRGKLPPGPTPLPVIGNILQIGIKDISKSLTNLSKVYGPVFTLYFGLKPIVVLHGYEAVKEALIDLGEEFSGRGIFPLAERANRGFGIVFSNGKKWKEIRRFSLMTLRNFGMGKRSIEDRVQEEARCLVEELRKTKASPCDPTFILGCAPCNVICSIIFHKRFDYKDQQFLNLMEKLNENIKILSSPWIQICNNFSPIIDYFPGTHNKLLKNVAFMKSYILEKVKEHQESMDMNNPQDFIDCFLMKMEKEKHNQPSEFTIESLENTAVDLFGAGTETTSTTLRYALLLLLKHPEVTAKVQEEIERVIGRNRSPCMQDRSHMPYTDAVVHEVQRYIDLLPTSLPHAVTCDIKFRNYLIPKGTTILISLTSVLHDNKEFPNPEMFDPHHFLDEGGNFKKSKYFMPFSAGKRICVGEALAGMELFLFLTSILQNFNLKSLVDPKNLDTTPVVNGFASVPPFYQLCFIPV
Outline: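 Inhibition constant (Ki) determined in human hepatic microsomes.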

Caco-2 = experiment: Apparent permeability across human Caco2 cells; type: ADME, cell-based
Salmonella typhimurium = experiment: Mutagenic activity in Salmonella Typhimurium; type: toxicity, organism-based; details: salmonella enterica subsp. enterica serovar typhimurium
[9] = Mutagenic activity in mouse lymphoma; type: toxicity
[10] = Mutagenic activity in mouse micronuclei; type: toxicity
[11] = target: Voltage-gated inwardly rectifying potassium channel KCNH2 (Homo sapiens, UniProt Q12809); experiment: Inhibition of human ERG by patch clamp assay
Chain of Voltage-gated inwardly rectifying potassium channel KCNH2 (Q12809 whole entry): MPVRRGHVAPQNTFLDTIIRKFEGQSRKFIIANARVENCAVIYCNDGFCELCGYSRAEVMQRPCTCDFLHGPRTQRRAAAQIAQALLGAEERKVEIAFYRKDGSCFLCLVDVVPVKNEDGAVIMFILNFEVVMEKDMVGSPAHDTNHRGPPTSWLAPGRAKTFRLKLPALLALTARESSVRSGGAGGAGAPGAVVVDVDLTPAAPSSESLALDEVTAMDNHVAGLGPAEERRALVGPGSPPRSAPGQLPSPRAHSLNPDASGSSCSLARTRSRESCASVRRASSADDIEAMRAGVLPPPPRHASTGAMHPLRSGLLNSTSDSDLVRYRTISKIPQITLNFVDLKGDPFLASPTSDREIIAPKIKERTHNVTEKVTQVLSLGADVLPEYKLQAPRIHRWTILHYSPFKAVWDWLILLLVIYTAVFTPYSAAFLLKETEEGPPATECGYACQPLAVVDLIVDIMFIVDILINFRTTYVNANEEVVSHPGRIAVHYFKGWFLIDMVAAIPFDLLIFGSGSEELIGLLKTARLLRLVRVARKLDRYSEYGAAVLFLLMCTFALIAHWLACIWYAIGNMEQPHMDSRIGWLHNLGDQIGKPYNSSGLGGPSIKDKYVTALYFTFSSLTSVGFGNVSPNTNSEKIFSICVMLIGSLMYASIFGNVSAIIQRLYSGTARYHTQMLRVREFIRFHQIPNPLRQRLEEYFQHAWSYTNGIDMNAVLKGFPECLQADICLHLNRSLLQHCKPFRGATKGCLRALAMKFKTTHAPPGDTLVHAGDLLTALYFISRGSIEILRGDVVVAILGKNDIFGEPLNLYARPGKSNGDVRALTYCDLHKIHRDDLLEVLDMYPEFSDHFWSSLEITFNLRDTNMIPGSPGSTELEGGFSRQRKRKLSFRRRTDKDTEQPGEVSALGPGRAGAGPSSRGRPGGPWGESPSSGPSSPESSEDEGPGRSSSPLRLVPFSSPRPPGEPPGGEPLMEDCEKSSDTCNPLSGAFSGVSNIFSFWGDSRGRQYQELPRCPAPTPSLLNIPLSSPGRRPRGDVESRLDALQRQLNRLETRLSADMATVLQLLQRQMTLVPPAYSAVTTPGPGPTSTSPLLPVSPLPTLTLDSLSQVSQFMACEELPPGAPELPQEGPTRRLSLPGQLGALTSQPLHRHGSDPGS

Rattus norvegicus [12] = experiment: Antidiabetic activity in hyperglycemic Sprague-Dawley rat model assessed as glucose dependent insulin release at 0.08 mg/kg/min, iv; type: functional, organism-based
Outline: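 Hyperglycemic clamp in male SD rats fasted overnight. After 1 h of baseline glucose and insulin sampling, vehicle or compound was infused into the jugular vein for 2 h. Glucose was clamped at 100 mg/dl for hours 1–2, then raised to 300 mg/dl for hour 3 by a 30% glucose bolus and variable infusion. Plasma insulin was followed.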

[13] = Tmax in po dosed mouse; type: ADME, organism-based; details: in vivo
[14] = Tmax in po dosed Sprague-Dawley rat; type: ADME, organism-based; details: in vivo
[15] = Tmax in po dosed cynomolgus monkey; type: ADME, organism-based, Macaca fascicularis; details: in vivo
[16] = Tmax in po dosed dog; type: ADME, organism-based, Canis lupus familiaris; details: in vivo
[17] = Oral bioavailability in mouse; type: ADME, organism-based; details: in vivo
[18] = Oral bioavailability in Sprague-Dawley rat; type: ADME, organism-based; details: in vivo
[19] = Oral bioavailability in cynomolgus monkey; type: ADME, organism-based, Macaca fascicularis; details: in vivo
[20] = Oral bioavailability in dog; type: ADME, organism-based, Canis lupus familiaris; details: in vivo
Cynomolgus monkey = experiment: Volume of distribution at steady state in po dosed cynomolgus monkey; type: ADME, organism-based, Macaca fascicularis; details: in vivo
Rattus norvegicus [21] = experiment: Volume of distribution at steady state in po dosed Sprague-Dawley rat; type: ADME, organism-based; details: in vivo
[22] = Elimination half life in iv dosed mouse; type: ADME, organism-based; details: in vivo, read-out: beta t1/2 (converted)
[23] = Elimination half life in iv dosed Sprague-Dawley rat; type: ADME, organism-based; details: in vivo, read-out: beta t1/2 (converted)
[24] = Elimination half life in iv dosed cynomolgus monkey; type: ADME, organism-based, Macaca fascicularis; details: in vivo, read-out: beta t1/2 (converted)
[25] = Elimination half life in iv dosed dog; type: ADME, organism-based, Canis lupus familiaris; details: in vivo, read-out: beta t1/2 (converted)
Rattus norvegicus [26] = experiment: Antidiabetic activity in ZDF rat assessed as blood glucose level at 30 mg/kg, po measured on day 56; type: functional
Outline: (§1)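 Male ZDF rats, 6 weeks old, baseline weight 200–250 g, were split into 3 groups by fed body weight and blood glucose. They received vehicle (100% PEG400) or compound daily for 56 days, n = 5–7 per group. Blood glucose and HbA1c were determined on days 1, 31 and 56, and body weight gain was recorded. Results are mean ± standard error.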

Rattus norvegicus [27] = experiment: Antidiabetic activity in ZDF rat assessed as glycated hemoglobin level at 30 mg/kg, po measured on day 1; type: functional; outline: as §1
Rattus norvegicus [28] = experiment: Antidiabetic activity in ZDF rat assessed as glycated hemoglobin level at 30 mg/kg, po measured on day 56; type: functional; outline: as §1
Rattus norvegicus [29] = experiment: Antidiabetic activity in ZDF rat assessed as blood glucose level at 10 mg/kg, po measured on day 56; type: functional; outline: as §1
Rattus norvegicus [30] = experiment: Antidiabetic activity in ZDF rat assessed as glycated hemoglobin level at 10 mg/kg, po measured on day 1; type: functional; outline: as §1
Rattus norvegicus [31] = experiment: Antidiabetic activity in ZDF rat assessed as glycated hemoglobin level at 10 mg/kg, po measured on day 56; type: functional; outline: as §1
Rattus norvegicus [32] = experiment: Antidiabetic activity in ZDF rat assessed as body weight gain at 10 mg/kg, po measured on day 56; type: functional; outline: as §1
Rattus norvegicus [33] = experiment: Antidiabetic activity in ZDF rat assessed as body weight gain at 30 mg/kg, po measured on day 56; type: functional; outline: as §1
Rattus norvegicus [34] = experiment: Antidiabetic activity in ZDF rat assessed as glycated hemoglobin level at 30 mg/kg, po measured on day 31
Rattus norvegicus [35] = experiment: Antidiabetic activity in ZDF rat assessed as glycated hemoglobin level at 10 mg/kg, po measured on day 31

## CC(C)OC(=O)N1CCC(Oc2ncnc3c2cnn3-c2ccc(S(C)(=O)=O)cc2F)CC1
[1]
  EC50: 33 nM
[2]
  solubility: soluble
Rattus norvegicus [3]
  minimal effective dose: 10 mg/kg
Mus musculus
  minimal effective dose: 3 mg/kg
[4]
  fraction unbound: ≤ 0.01
[5]
  fraction unbound: ≤ 0.01
[6]
  fraction unbound: ≤ 0.01
[7]
  fraction unbound: 0.034
[8]
  fraction unbound: 0.07
Cytochrome P450 2C9
  Ki: 100 nM
Caco-2
  permeability: permeable
Salmonella typhimurium
  Activity: Non-toxic
[9]
  Activity: Non-toxic
[10]
  Activity: Non-toxic
[11]
  IC50: 3000 nM
Rattus norvegicus [12]
  Activity: Active
[13]
  Tmax: ≤ 120 min
[14]
  Tmax: ≤ 120 min
[15]
  Tmax: ≤ 120 min
[16]
  Tmax: 360 min
[17]
  bioavailability: 44%
[18]
  bioavailability: 44%
[19]
  bioavailability: 44%
[20]
  bioavailability: 22%
Cynomolgus monkey
  Vdss: 0.1 L/kg
Rattus norvegicus [21]
  Vdss: 2.6 L/kg
[22]
  half-life: 48 min
[23]
  half-life: 48 min
[24]
  half-life: 48 min
[25]
  half-life: 48 min
Rattus norvegicus [26]
  Activity: 105.2 mg/dL
Rattus norvegicus [27]
  Activity: 3.4%
Rattus norvegicus [28]
  Activity: 4.7%
Rattus norvegicus [29]
  Activity: 359.3 mg/dL
Rattus norvegicus [30]
  Activity: 3.5%
Rattus norvegicus [31]
  Activity: 8.2%
Rattus norvegicus [32]
  Activity: 224.9 g
Rattus norvegicus [33]
  Activity: 204.2 g
Rattus norvegicus [34]
  Activity: 5.2%
Rattus norvegicus [35]
  Activity: 7.3%
